Results as given in ChEMBL document CHEMBL3808325, “Discovery and Optimization of Macrocyclic Quinoxaline-pyrrolo-dihydropiperidinones as Potent Pim-1/2 Kinase Inhibitors” (ACS Med Chem Lett, 2016).
pEC50, pIC50: −log10 of the molar value.

What was measured:
[1] = target: Dual specificity tyrosine-phosphorylation-regulated kinase 1A (Homo sapiens) (UniProt Q13627); test: Inhibition of human DYRK1A assessed as remaining enzyme activity at 1 uM by KINOMEscan assay
Summary of the method: (§1)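 scanMAX KINOMEscan panel of 392 nonmutant kinases, compound tested at 1 μM. Result expressed as percent of control (POC). S(10) and S(1) scores are the fraction of kinases with POC below 10% and below 1%.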

Mus musculus [2] = test: Toxicity in human KMS-12-BM cells xenografted SCID-beige mouse assessed as drug tolerability at 10 to 100 mg/kg, po qd; format: organism-based; details: in vivo
Summary of the method: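 Tolerability followed in KMS-12-BM xenograft mice given oral doses once daily at 10, 25, 50 or 100 mg/kg over a 16-day efficacy study. Body weight monitored throughout.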

KMS-12-BM = test: Antitumor activity against human KMS-12-BM cells xenografted in orally dosed SCID-beige mouse administered as qd relative to vehicle control; format: functional, organism-based
Summary of the method: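 Mouse KMS-12-BM xenograft efficacy study running 16 days. Oral dosing once daily at 10, 25, 50 or 100 mg/kg. Tumor volume compared with vehicle-treated controls.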

[3] = target: Serine/threonine-protein kinase PIM (Homo sapiens, UniProt P11309+Q9P1W9+Q86V86); test: Inhibition of Pim1/2 in human KMS-12-BM cells assessed as phosphorylation of full-length BAD protein at Ser-112 incubated for 110 mins by flow cytometric analysis in presence of 20% FBS; format: cell-based
Summary of the method: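 Cell assay in KMS-12-BM, a multiple myeloma line with relatively high endogenous Pim-1/2. Pim-dependent phosphorylation of full-length endogenous BAD at Ser-112 measured.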

Mus musculus [4] = test: In vivo inhibition of Pim1/2-mediated BAD protein phosphorylation at Ser-112 in human KMS-12-BM cells xenografted in SCID-beige mouse assessed as pBAD level at 50 mg/kg, po administered as single dose measured after 16 hrs by meso scale discovery assay; format: functional; set-up: scale not given: the % may be the effect or the level left
Summary of the method: (§2)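 KMS-12-BM xenograft mice given a single oral dose of 25, 50 or 100 mg/kg. Tumor Ser-112 pBAD measured at time points through 16 h postdose. EC50 obtained by fitting all individual total plasma concentration–pBAD response data. Unbound value derived from mouse plasma fraction unbound.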

[5] = Protein binding in rat assessed as as fraction unbound at 5 uM by rapid equilibrium dialysis method; format: ADME; details: plasma
[6] = target: Homeodomain-interacting protein kinase 2 (Homo sapiens) (UniProt Q9H2X6); test: Inhibition of human HIPK2 assessed as remaining enzyme activity at 1 uM by KINOMEscan assay; summary of the method: as §1
Homeodomain-interacting protein kinase 2 (Homo sapiens), sequence (Q9H2X6 whole entry, looked up): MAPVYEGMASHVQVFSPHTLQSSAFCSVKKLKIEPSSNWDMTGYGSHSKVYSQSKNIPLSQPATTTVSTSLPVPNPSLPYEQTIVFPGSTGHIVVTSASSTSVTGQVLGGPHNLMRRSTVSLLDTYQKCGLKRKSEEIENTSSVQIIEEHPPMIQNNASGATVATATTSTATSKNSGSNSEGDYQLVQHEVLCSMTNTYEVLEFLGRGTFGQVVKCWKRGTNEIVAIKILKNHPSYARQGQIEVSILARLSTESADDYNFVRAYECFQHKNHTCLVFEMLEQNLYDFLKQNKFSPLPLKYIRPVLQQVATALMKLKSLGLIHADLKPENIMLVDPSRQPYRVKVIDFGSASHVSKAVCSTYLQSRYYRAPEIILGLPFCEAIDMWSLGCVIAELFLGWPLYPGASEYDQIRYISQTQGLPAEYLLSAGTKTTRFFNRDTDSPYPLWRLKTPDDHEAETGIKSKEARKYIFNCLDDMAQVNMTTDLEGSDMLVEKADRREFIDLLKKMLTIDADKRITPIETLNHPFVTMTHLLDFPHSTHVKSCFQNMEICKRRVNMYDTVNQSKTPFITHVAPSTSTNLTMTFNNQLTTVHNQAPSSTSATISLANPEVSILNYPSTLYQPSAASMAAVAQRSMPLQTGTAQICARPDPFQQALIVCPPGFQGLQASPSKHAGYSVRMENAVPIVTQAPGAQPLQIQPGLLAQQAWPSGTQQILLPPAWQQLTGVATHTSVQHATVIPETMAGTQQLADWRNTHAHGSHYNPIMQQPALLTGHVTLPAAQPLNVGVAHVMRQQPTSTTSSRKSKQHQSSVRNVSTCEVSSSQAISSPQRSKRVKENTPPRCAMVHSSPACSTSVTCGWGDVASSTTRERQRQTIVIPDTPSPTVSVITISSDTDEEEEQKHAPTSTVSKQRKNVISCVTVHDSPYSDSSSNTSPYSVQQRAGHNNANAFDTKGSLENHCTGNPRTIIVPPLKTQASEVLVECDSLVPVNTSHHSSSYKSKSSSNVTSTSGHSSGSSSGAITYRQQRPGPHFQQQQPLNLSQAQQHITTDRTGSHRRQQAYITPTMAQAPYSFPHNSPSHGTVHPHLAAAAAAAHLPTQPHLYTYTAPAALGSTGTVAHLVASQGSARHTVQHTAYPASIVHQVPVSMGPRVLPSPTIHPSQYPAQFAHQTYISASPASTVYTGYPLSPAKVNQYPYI

Mus musculus [7] = test: In vivo inhibition of Pim1/2-mediated BAD protein phosphorylation at Ser-112 in human KMS-12-BM cells xenografted in SCID-beige mouse assessed as pBAD level at 100 mg/kg, po administered as single dose measured after 16 hrs by meso scale discovery assay; format: functional; set-up: scale not given: the % may be the effect or the level left; summary of the method: as §2
[8] = target: Serine/threonine-protein kinase haspin (Homo sapiens) (UniProt Q8TF76); test: Inhibition of human haspin assessed as remaining enzyme activity at 1 uM by KINOMEscan assay; summary of the method: as §1
Serine/threonine-protein kinase haspin (Homo sapiens), sequence (Q8TF76 whole entry): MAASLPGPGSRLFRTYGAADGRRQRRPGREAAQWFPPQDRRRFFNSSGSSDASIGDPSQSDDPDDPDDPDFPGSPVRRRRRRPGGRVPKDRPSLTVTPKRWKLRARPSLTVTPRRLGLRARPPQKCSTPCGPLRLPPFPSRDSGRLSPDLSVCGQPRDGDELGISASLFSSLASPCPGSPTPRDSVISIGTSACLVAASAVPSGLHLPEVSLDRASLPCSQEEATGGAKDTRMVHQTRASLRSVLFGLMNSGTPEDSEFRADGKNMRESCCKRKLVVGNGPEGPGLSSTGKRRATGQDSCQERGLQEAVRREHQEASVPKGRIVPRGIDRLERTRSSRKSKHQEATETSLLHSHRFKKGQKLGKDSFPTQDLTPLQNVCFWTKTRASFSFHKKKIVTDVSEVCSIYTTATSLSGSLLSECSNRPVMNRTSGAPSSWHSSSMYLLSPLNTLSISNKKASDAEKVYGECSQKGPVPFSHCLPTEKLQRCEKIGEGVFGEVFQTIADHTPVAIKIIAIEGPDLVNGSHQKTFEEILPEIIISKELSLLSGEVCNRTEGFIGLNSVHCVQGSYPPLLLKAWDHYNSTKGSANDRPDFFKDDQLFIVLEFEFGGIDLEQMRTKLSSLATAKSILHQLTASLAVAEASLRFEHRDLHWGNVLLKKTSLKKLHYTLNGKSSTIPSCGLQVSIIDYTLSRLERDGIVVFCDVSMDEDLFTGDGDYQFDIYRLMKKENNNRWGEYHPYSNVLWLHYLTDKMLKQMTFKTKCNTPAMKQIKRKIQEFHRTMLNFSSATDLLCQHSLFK

Mus musculus [9] = test: In vivo inhibition of Pim1/2-mediated BAD protein phosphorylation at Ser-112 in human KMS-12-BM cells xenografted in SCID-beige mouse assessed as pBAD level at 25 mg/kg, po administered as single dose measured after 16 hrs by meso scale discovery assay; format: functional; set-up: scale not given: the % may be the effect or the level left; summary of the method: as §2
[10] = Oral bioavailability in Sprague-Dawley rat at 5 mg/kg; format: ADME, organism-based; details: in vivo
Summary of the method: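 Pharmacokinetics in male Sprague–Dawley rats. Clearance also expressed as a percentage of liver blood flow. Oral bioavailability determined.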

[11] = Drug metabolism in human liver microsomes assessed as compound turnover at 1 uM incubated for 30 mins; format: ADME; details: read-out: Drug metabolism
Mus musculus [12] = test: In vivo inhibition of Pim1/2-mediated BAD protein phosphorylation at Ser-112 in human KMS-12-BM cells xenografted in SCID-beige mouse measured after 6 to 16 hrs by meso scale discovery assay; format: functional, organism-based; summary of the method: as §2
[13] = target: Serine/threonine-protein kinase pim-3 (Homo sapiens) (UniProt Q86V86); test: Inhibition of human PIM3 assessed as remaining enzyme activity at 1 uM by KINOMEscan assay
Summary of the method: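 Profiled at 1 μM compound across a scanMAX KINOMEscan panel of 392 nonmutant kinases. Activity is reported as percent-of-control (POC). Panel-wide S(10) and S(1) selectivity scores are the fraction of kinases with POC below 10% and below 1%.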

[14] = Cytotoxicity against human KMS-12-BM cells after 72 hrs by cell titer-glo luminescence assay; format: functional, cell-based
[15] = target: Casein kinase II subunit alpha (Homo sapiens) (UniProt P68400); test: Inhibition of full-length human CSNK2A2 expressed in mammalian system assessed as remaining enzyme activity at 1 uM by KINOMEscan assay; summary of the method: as §1
Casein kinase II subunit alpha (Homo sapiens), sequence (P68400 whole entry, looked up): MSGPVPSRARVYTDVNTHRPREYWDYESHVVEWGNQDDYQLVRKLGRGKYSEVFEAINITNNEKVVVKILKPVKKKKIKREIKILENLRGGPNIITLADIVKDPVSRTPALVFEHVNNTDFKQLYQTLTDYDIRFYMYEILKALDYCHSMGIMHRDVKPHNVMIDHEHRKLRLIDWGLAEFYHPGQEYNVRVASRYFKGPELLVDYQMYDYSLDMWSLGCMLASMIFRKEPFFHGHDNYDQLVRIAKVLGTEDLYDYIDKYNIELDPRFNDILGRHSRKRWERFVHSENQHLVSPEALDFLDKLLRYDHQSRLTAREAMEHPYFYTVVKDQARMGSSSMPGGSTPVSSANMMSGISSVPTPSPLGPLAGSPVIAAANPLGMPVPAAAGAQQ

Activity [1]: < 10%
IC50 [3]: 25 nM
fraction unbound at 5 µM [5]: 0.007
Activity [6]: < 10%
Activity [8]: < 10%
bioavailability [10]: 48%
metabolised at 0.5 h, 1 µM [11]: 24%
pEC50 (Mus musculus [12]): 5.44
Activity [13]: < 10%
Activity [15]: < 10%
SMILES: Cc1nc2cccc3c2nc1N[C@H](C)/C=C\C[C@H]1CNC(=O)c2cc-3[nH]c21
Activity (Mus musculus [2]): Non-toxic
TGI (KMS-12-BM): Dose-dependent effect
Activity (Mus musculus [4]): 8%
Activity (Mus musculus [7]): 53%
Activity (Mus musculus [9]): 0%
Activity (Mus musculus [12]): Dose-dependent effect
pIC50 [14]: 6.82
